Assay results taken from paper PMC10810238 (Arabian journal of chemistry, 2023).
Values joined by “and” are separate entries in the source; they are usually repeats but may differ in a detail not shown here. Equal entries are not always repeated. Where two headings read alike, the source gives them in different places.

Assays:
[1] = system: P. falciparum NF54 strain; assay: In vitro antiplasmodial screening, 3H-hypoxanthine incorporation assay; format: cell-based, Plasmodium falciparum; conditions: for Selectivity Index: L6 IC50 / Pf IC50
Method in brief: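 P. falciparum NF54 erythrocytic stages were grown in human A+ red cells (2.5% haematocrit, 0.3% parasitaemia) in hypoxanthine-free RPMI 1640 with HEPES, NaHCO₃, neomycin and Albumax. Test compound was stocked in DMSO at 10 mg/ml and diluted in medium to […]. Plates ran 48 h at 37 °C under 4% CO₂/3% O₂/93% N₂, then 0.5 µCi ³H-hypoxanthine was added for 24 h. Cells were harvested for scintillation counting. IC50 came from sigmoidal curves by linear regression, with chloroquine as standard.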

[2] = In vitro cytotoxicity with L-6 cells; format: cell-based; conditions: rat, L-6 cells (rat skeletal myoblasts)
[3] = system: Plasmodium berghei NK 65 strain; assay: Peter's four-day suppressive test; format: in vivo, Plasmodium berghei in Swiss albino mice; conditions: for % Parasitemia: mean ± SEM
[4] = system: Plasmodium berghei NK 65 strain; assay: Mean Survival Time; format: in vivo, Plasmodium berghei in Swiss albino mice
Method in brief: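 Peters' 4-day suppressive design: male and female Swiss albino mice (14–31 g) were inoculated with P. berghei NK 65 and randomised into five groups. Test compound in vehicle (100, 200 or 400 mg/kg) was given orally once daily on days 0–4, first dose 2 h after inoculation. Chloroquine at 100 mg/kg was the positive control and vehicle alone the negative control. Mortality was recorded for 30 days from inoculation.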

[5] = system: P. falciparum NF 54 strain; conditions: ref Miglianico et al., 2023; cited from earlier work
In vivo acute toxicity = assay: In vivo acute toxicity; set-up: species or system Swiss albino mice
Method in brief: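 Male and female Swiss albino mice, 6–8 weeks old, were dosed per OECD guidance. Each group got one oral dose of test compound (100, 200, 400, 2000 or 5000 mg/kg) in 10% DMSO/10% Tween 80/80% water; a vehicle group served as control. Intoxication signs and mortality were watched for the first 30 min, then over 14 d. Mice were weighed on the first and final day (final day 14 d for the three lower doses, 7 d for the two higher). LD50 was the geometric mean of the least lethal dose and the highest non-lethal dose (Lorke). Kidney and liver were examined by histology, with paired t-test statistics.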

[6] = Plasmodium falciparum, NF54, read-out: Antiplasmodial (Pf) IC50, NF54 strain, erythrocytic stages
[7] = read-out: Antiplasmodial (Pf) IC50, NF54 strain, erythrocytic stages
[8] = 100 mg/kg oral daily Days 0-4, Day 4 blood
[9] = 100 mg/kg oral daily Days 0-4, monitored 30 days, (+) = animals survived

Cl.N=C(N)c1ccc(C(=O)NO)cc1 [Compound 1d, 4-Carbamimidoyl-N-hydroxybenzamide Hydrochloride]
Selectivity Index [1]: 98.72
IC50 [1, 6]: < 200 nM
IC50 [1, 7]: 199 nM
IC50 at 72 h [2]: 19600 nM

N=C(NO)c1ccc(NC(=S)NOCc2ccccc2)cc1 [Compound 2b, 4-(3-(Benzyloxy)thioureido)-N-hydroxybenzimidamide]
Selectivity Index [1]: 7.59
IC50 [1, 6]: 2400 nM
IC50 at 72 h [2]: 18200 nM

N=C(NO)c1ccc(C(=O)NO)cc1 [Compound 1c, N-Hydroxy-4-(N-hydroxycarbamimidoyl)benzamide]
Selectivity Index [1]: 27.04
IC50 [1, 6]: 405 nM
IC50 at 72 h [2]: 11000 nM

COc1cc([C@@H]2c3cc4c(cc3[C@H](O)[C@H]3COC(=O)[C@H]23)OCO4)cc(OC)c1OC [Podophyllotoxin, reference compound]
IC50 at 72 h [2]: 2 nM

CCN(CC)CCCC(C)Nc1ccnc2cc(Cl)ccc12 (stereo not shown) [Chloroquine, chloroquine, reference compound]
Selectivity Index [1]: 33069.00
IC50 [1, 6]: 2 nM
% Suppression ± SEM ([3]; 100 mg/kg oral daily Days 0-4): 81.71 ± 1.82%
% Parasitemia [3, 8]: 2.4 ± 0.08%
% Suppression ± SEM ([3]; 100 mg/kg oral daily Days 0-4, listed as standard drug): 81.71%
MST [4, 9]: 30 (+) days
IC50 at 72 h [2]: 66100 nM

CCc1nc(N)nc(N)c1-c1ccc(Cl)cc1 [Pyrimethamine]
IC50 [5]: 17 nM

CC1(C)N=C(N)N=C(N)N1c1ccc(Cl)cc1 [cycloguanil]
IC50 [5]: 4.5 nM

Nc1ccc(C(=O)NO)cc1 [Compound 3b, 4-Aminobenzenecarbohydroxamic acid]
Selectivity Index [1]: 44.92
IC50 [1, 6]: < 200 nM
IC50 [1, 7]: 147 nM
% Suppression ± SEM ([3]; 100 mg/kg oral daily Days 0-4): 51.99 ± 10.38%
% Parasitemia [3, 8]: 6.25 ± 0.95%
% Suppression ± SEM ([3]; 200 mg/kg oral daily Days 0-4): 78.55 ± 13.35%
% Parasitemia ([3]; 200 mg/kg oral daily Days 0-4, Day 4 blood): 2.95 ± 1.95%
% Suppression ± SEM ([3]; 400 mg/kg oral daily Days 0-4): 80.53% and 80.53 ± 3.26%
% Parasitemia ([3]; 400 mg/kg oral daily Days 0-4, Day 4 blood): 2.6 ± 0.6%
MST [4, 9]: 24 days
MST ([4]; 200 mg/kg oral daily Days 0-4, monitored 30 days): 29.5 days
MST ([4]; 400 mg/kg oral daily Days 0-4, monitored 30 days, (+) = animals survived): 30 (+) days
IC50 at 72 h [2]: 6600 nM
Mortality D0 (In vivo acute toxicity; 100 mg/kg bdw oral, 4 mice): 0
Mortality D1 (In vivo acute toxicity; 100 mg/kg bdw oral, 4 mice): 0
Mortality D5 (In vivo acute toxicity; 100 mg/kg bdw oral, 4 mice): 1
Mortality D7 (In vivo acute toxicity; 100 mg/kg bdw oral, 4 mice): 0
Mortality D14 (In vivo acute toxicity; 100 mg/kg bdw oral, 4 mice): 0
Liver histology (In vivo acute toxicity; 100 mg/kg, 200 mg/kg and 400 mg/kg, mice): mild to moderate vacuolar degeneration of hepatocytes
Kidney histology (In vivo acute toxicity; 100 mg/kg, mice): Kidney tubular degeneration
% Mortality (In vivo acute toxicity; 200 mg/kg bdw oral, 4 mice): 0%
Mortality D0 (In vivo acute toxicity; 200 mg/kg bdw oral, 4 mice): 0
Mortality D1 (In vivo acute toxicity; 200 mg/kg bdw oral, 4 mice): 0
Mortality D5 (In vivo acute toxicity; 200 mg/kg bdw oral, 4 mice): 0
Mortality D7 (In vivo acute toxicity; 200 mg/kg bdw oral, 4 mice): 0
Mortality D14 (In vivo acute toxicity; 200 mg/kg bdw oral, 4 mice): 0
Mortality D0 (In vivo acute toxicity; 400 mg/kg bdw oral, 4 mice): 0
Mortality D1 (In vivo acute toxicity; 400 mg/kg bdw oral, 4 mice): 1
Mortality D5 (In vivo acute toxicity; 400 mg/kg bdw oral, 4 mice): 0
Mortality D7 (In vivo acute toxicity; 400 mg/kg bdw oral, 4 mice): 0
Mortality D14 (In vivo acute toxicity; 400 mg/kg bdw oral, 4 mice): 0
Kidney histology (In vivo acute toxicity; 400 mg/kg, mice): Severe congestion and edema
% Mortality (In vivo acute toxicity; 2,000 mg/kg bdw oral, 4 mice): 0%
Mortality D0 (In vivo acute toxicity; 2,000 mg/kg bdw oral, 4 mice): 0
Mortality D1 (In vivo acute toxicity; 2,000 mg/kg bdw oral, 4 mice): 0
Mortality D5 (In vivo acute toxicity; 2,000 mg/kg bdw oral, 4 mice): 0
Mortality D7 (In vivo acute toxicity; 2,000 mg/kg bdw oral, 4 mice): 0
Mortality D14 (In vivo acute toxicity; 2,000 mg/kg bdw oral, 4 mice): 0
Kidney histology (In vivo acute toxicity; 2000 mg/kg, mice): no lesions
% Mortality (In vivo acute toxicity; 5,000 mg/kg bdw oral, 1 mouse): 0%
Mortality D0 (In vivo acute toxicity; 5,000 mg/kg bdw oral, 1 mouse): 0
Mortality D1 (In vivo acute toxicity; 5,000 mg/kg bdw oral, 1 mouse): 0
Mortality D5 (In vivo acute toxicity; 5,000 mg/kg bdw oral, 1 mouse): 0
Mortality D7 (In vivo acute toxicity; 5,000 mg/kg bdw oral, 1 mouse): 0
Mortality D14 (In vivo acute toxicity; 5,000 mg/kg bdw oral, 1 mouse): 0
Toxicity at the highest concentration limit (In vivo acute toxicity; 5000 mg/kg, single oral dose, mice): no toxicity
Body weight change (In vivo acute toxicity; with increase in concentration of compound, acute toxicity study, mice): gained additional weight
